# According to ChEMBL document CHEMBL3244198, “Hetacillin (R)- and (S)-sulfoxides. Synthesis and structure-activity relationships” (1978):
# Tests used:
# Format in all cases: functional
# Streptococcus pneumoniae = experiment: Antibacterial activity against Streptococcus pneumoniae 9585 by two-fold serial dilution technique
# How it was run: (§1)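 MIC read as µg/mL from twofold serial dilutions of each compound in nutrient broth, tested against the named strain.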
# Streptococcus pyogenes [1] = experiment: Antibacterial activity against Streptococcus pyogenes 9604 by two-fold serial dilution technique; how it was run: as §1
# Staphylococcus aureus [2] = experiment: Antibacterial activity against Staphylococcus aureus 9537 by two-fold serial dilution technique; how it was run: as §1
# Staphylococcus aureus [3] = experiment: Antibacterial activity against penicillin-resistant Staphylococcus aureus 9606 by two-fold serial dilution technique
# How it was run: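 MIC (µg/mL) was determined by twofold serial dilution in nutrient broth against penicillin-resistant S. aureus 9606.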
# Escherichia coli = experiment: Antibacterial activity against Escherichia coli 15119 by two-fold serial dilution technique; how it was run: as §1
# Proteus mirabilis = experiment: Antibacterial activity against Proteus mirabilis 9900 by two-fold serial dilution technique; how it was run: as §1
# Proteus vulgaris = experiment: Antibacterial activity against Proteus vulgaris 9716 by two-fold serial dilution technique; how it was run: as §1
# Streptococcus pyogenes [4] = experiment: Antibacterial activity against Streptococcus pyogenes A9604 infected in mouse assessed as mouse survival administered intramuscularly at 1 hr post-infection measured for 5 days; conditions: A9604, im, read-out: PD50
# How it was run: (§2)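 Mice were challenged intraperitoneally with about 1.3 × 10^3 S. pyogenes A9604 per mouse, diluted in brain heart infusion broth to give a uniform lethal infection. Fourfold compound dilutions were given intramuscularly or orally at 1 and 3.5 h postinfection. Survivors were followed for 5 days. PD50 is the total dose (mg/kg) protecting 50% of mice, calculated by the Spearman-Kärber method.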
# Streptococcus pyogenes [5] = experiment: Antibacterial activity against Streptococcus pyogenes A9604 infected in po dosed mouse assessed as mouse survival administered at 3.5 hrs post-infection measured for 5 days; conditions: read-out: PD50; how it was run: as §2
SMILES,MIC (Streptococcus pneumoniae) [µg/mL],MIC (Streptococcus pyogenes [1]) [µg/mL],MIC (Staphylococcus aureus [2]) [µg/mL],MIC (Staphylococcus aureus [3]) [µg/mL],MIC (Escherichia coli) [µg/mL],MIC (Proteus mirabilis) [µg/mL],MIC (Proteus vulgaris) [µg/mL],ED50 (Streptococcus pyogenes [4]) [mg/kg],ED50 (Streptococcus pyogenes [5]) [mg/kg]
CC1(C)N=C(c2ccccc2)C(=O)N1[C@@H]1C(=O)N2[C@@H]1[S@+]([O-])C(C)(C)[C@@H]2C(=O)O,1,1,> 8,> 125,> 125,> 125,> 125,–,–
CC1(C)N[C@H](c2ccccc2)C(=O)N1[C@@H]1C(=O)N2[C@@H]1[S@+]([O-])C(C)(C)[C@@H]2C(=O)O,0.13,0.13,1,> 125,8,1,1,3.1,9.4
CC1(C)N[C@H](c2ccccc2)C(=O)N1[C@@H]1C(=O)N2[C@@H]1[S@@+]([O-])C(C)(C)[C@@H]2C(=O)O,0.5,0.5,4,> 125,32,4,4,9.6,> 25
CC1(C)S[C@@H]2[C@H](N3C(=O)[C@@H](c4ccccc4)NC3(C)C)C(=O)N2[C@H]1C(=O)O [HETACILLIN],0.004,0.004,0.016,> 125,1,0.13,0.13,0.2,0.3
